According to ChEMBL document CHEMBL5046307 (ACS Med Chem Lett, 2022):

What was measured:
[1] = Inhibition of human electron transport chain complex 1 in human NCI-H1299 cells assessed as reduction in cellular ATP level measured after 24 hrs by CellTiter-Glo assay; assay type: cell-based
Method in brief: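 ATP-dependent luciferase luminescence read in H1299 cells, first without (M1) and then after adding the complex II substrate succinate (M2), to separate complex I block from downstream respiratory-chain inhibition or uncoupling.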

[2] = Lipophilicity, logD of compound; details: octanol/water
[3] = Blood clearance in male Wistar rat at 0.3 to 5 mg/kg, iv and po by LC-MS/MS analysis; assay type: ADME, organism-based; details: dose 0.3-5 mg/kg
[4] = Metabolic stability in rat hepatocyte assessed as maximum bioavailability measured up to 90 mins by LC-MS/MS analysis; assay type: ADME; details: for Fh at 1.5 h: rat hepatocytes, read-out: Fmax
[5] = Inhibition of human electron transport chain complex 1 in dog A-72 cells assessed as reduction in cellular ATP measured after 24 hrs by CellTiter-Glo assay; assay type: cell-based; details: A-72, 24 h
[6] = Inhibition of human electron transport chain complex 1 in human HCT-116 cells assessed as reduction in cellular ATP measured after 24 hrs by CellTiter-Glo assay; assay type: cell-based; details: HCT-116, 24 h
[7] = Inhibition of human electron transport chain complex 1 in rat C6 cells assessed as reduction in cellular ATP measured after 24 hrs by CellTiter-Glo assay; assay type: cell-based; details: C6, 24 h
[8] = Inhibition of human electron transport chain complex 1 in mouse 4T1 cells assessed as reduction in cellular ATP measured after 24 hrs by CellTiter-Glo assay; assay type: cell-based; details: 4T1, 24 h
[9] = Inhibition of human electron transport chain complex 1 in dog MDCK cells assessed as reduction in cellular ATP measured after 24 hrs by CellTiter-Glo assay; assay type: cell-based
[10] = Inhibition of mouse electron transport chain complex 1 assessed as reduction in cellular ATP measured after 24 hrs by celltiter-glo assay
[11] = Clearance in male Wistar rat blood at 0.4 mg/kg, iv by LC-MS/MS analysis
[12] = AUC in Wistar rat plasma at 0.8 mg/kg, po by LC-MS/MS analysis; assay type: ADME, organism-based; set-up: dose 0.8 mg/kg; details: in vivo
[13] = Half life in Wistar rat plasma at 0.4 mg/kg, iv by LC-MS/MS analysis; assay type: ADME, organism-based
[14] = Oral bioavailability in Wistar rat plasma at 0.8 mg/kg by LC-MS/MS analysis; assay type: ADME, organism-based
[15] = Inhibition of dog electron transport chain complex 1 assessed as reduction in cellular ATP measured after 24 hrs by celltiter-glo assay; details: Canis lupus familiaris
[16] = Inhibition of rat electron transport chain complex 1 assessed as reduction in cellular ATP measured after 24 hrs by celltiter-glo assay
[17] = Plasma protein binding in mouse assessed as fraction unbound incubated for 6 to 8 hrs by LC-MS/MS analysis; assay type: ADME, cell-free; details: time 6-8 hrs
[18] = Volume of distribution at steady state in Wistar rat plasma at 0.4 mg/kg, iv by LC-MS/MS analysis; assay type: ADME, organism-based; details: read-out: Vdss

Row | Compound | IC50 ([1]; Homo sapiens, NCI-H1299, 24 h) [nM] | logD [2] | further results
1 | c1ccc2oc(-c3csc(C4CCN(Cc5cn6ccccc6n5)CC4)n3)cc2c1 | 340 | 2.9 | 
2 | CC(C)(c1nc2ccccc2[nH]1)N1CCC(c2nc(-c3cc4ccccc4o3)cs2)CC1 | 3000 | 3.8 | 
3 | Fc1cccc2[nH]c(CN3CCC(c4nc(-c5cc6ccccc6o5)cs4)CC3)nc12 | 325 | 3.7 | clearance [3]: 18.3 mL/min/kg; Fh at 1.5 h [4]: 57%
4 | CCn1c(CN2CCC(c3nc(-c4cc5ccccc5o4)cs3)CC2)nc2ccccc21 | > 30000 | 3.4 | 
5 | CN(C(=O)CN1CCC(c2nc(-c3cc4ccccc4o3)cs2)CC1)c1ccncc1 | 96 | 3 | Fh at 1.5 h [4]: 10%
6 | O=C(CN1CCC(c2nc(-c3cc4ccccc4o3)cs2)CC1)Nc1ccncc1 | 70 |  | 
7 | O=C(CN1CCC(c2nc(-c3cc4ccccc4o3)cs2)CC1)Nc1ccccc1F | 3240 |  | 
8 | Fc1ccc2cc(-c3csc(C4CCN(Cc5nc6ccccc6[nH]5)CC4)n3)oc2c1 | 500 | 3.5 | 
9 | N#Cc1ccc2oc(-c3csc(C4CCN(Cc5nc6ccccc6[nH]5)CC4)n3)cc2c1 | 2000 | 3 | 
10 | Cc1ccc2[nH]c(CN3CCC(c4nc(-c5cc6ccccc6o5)cs4)CC3)nc2n1 | 300 | 3 | 
11 | c1ccc2oc(-c3csc(C4CCN(Cc5cn6cccnc6n5)CC4)n3)cc2c1 | 730 | 2.5 | 
12 | c1ccc2oc(-c3csc(C4CCN(Cc5cn6ncccc6n5)CC4)n3)cc2c1 | 300 | 3.1 | 
13 | CCc1nccc(NC(=O)CN2CCC(c3nc(-c4cc5ccccc5o4)cs3)CC2)c1Cl | 102 |  | 
14 | O=C(CN1CCC(c2nc(-c3cc4ccccc4o3)cs2)CC1)Nc1cccc(C(F)(F)F)c1 | 3280 |  | 
15 | c1ccc2oc(-c3csc(C4CCN(Cc5ncc[nH]5)CC4)n3)cc2c1 | 4000 | 2.6 | 
16 | c1ccc2oc(-c3csc(C4CCN(Cc5nc6ccccc6o5)CC4)n3)cc2c1 | 1720 | 4.6 | 
17 | c1ccc2[nH]c(CN3CCC(c4nc(-c5cc6ncccc6o5)cs4)CC3)nc2c1 | 770 | 2.4 | 
18 | c1ccc2[nH]c(CN3CCC(c4nc(-c5nc6ccccc6s5)cs4)CC3)nc2c1 | 710 | 3.1 | 
19 | c1ccc2oc(-c3csc(C4CCN(Cc5nc6ccccc6s5)CC4)n3)cc2c1 | 1760 | 5.6 | 
20 | Cc1nsc(NC(=O)CN2CCC(c3nc(-c4cc5ccccc5o4)cs3)CC2)c1Cl | 25 | 5.1 | clearance [3]: 163 mL/min/kg; IC50 [5]: 27 nM; IC50 [6]: 3.9 nM; IC50 [7]: 1.7 nM; Fh at 1.5 h [4]: 18%; IC50 [8]: 13 nM; IC50 [9]: 49 nM
21 | N#Cc1ccc2nc(CN3CCC(c4nc(-c5cc6ccccc6o5)cs4)CC3)[nH]c2c1 | 860 | 3.4 | 

Row | Compound | IC50 ([1]; Homo sapiens, NCI-H1299, 24 h) [nM] | logD [2] | further results
22 | Cn1c(CN2CCC(c3nc(-c4cc5ccccc5o4)cs3)CC2)nc2ccccc21 | 700 | 4.3 | 
23 | O=C(c1nc2ccccc2[nH]1)N1CCC(c2nc(-c3cc4ccccc4o3)cs2)CC1 | 3000 | 4.3 | 
24 | c1ccc2oc(-c3csc(C4CCN(Cc5nc6ncncc6[nH]5)CC4)n3)cc2c1 | 80 | 2.6 | 
25 | c1ccc(-c2csc(C3CCN(Cc4nc5ccccc5[nH]4)CC3)n2)cc1 | 10000 | 3 | 
26 | c1ccc2oc(-c3csc(C4CCN(Cc5nc6cnccc6[nH]5)CC4)n3)cc2c1 | 38 |  | IC50 [10]: 26 nM; clearance [11]: 20 mL/min/kg; AUC [12]: 1 kg·h/L; Fh at 1.5 h [4]: 63%; half-life [13]: 3.1 h; bioavailability [14]: 80%; IC50 [15]: 37 nM; IC50 [16]: 22 nM; Fu [17]: 0.59%; Vd [18]: 3.2 L/kg
27 | c1ccc(-c2c[nH]c(CN3CCC(c4nc(-c5cc6ccccc6o5)cs4)CC3)n2)cc1 | 860 | 3.7 | 
28 | c1coc(-c2csc(C3CCN(Cc4nc5ccccc5[nH]4)CC3)n2)c1 | > 30000 | 2.6 | 
29 | CC(C)(C(=O)Nc1cccc(F)c1)N1CCC(c2nc(-c3cc4ccccc4o3)cs2)CC1 | > 30000 | 5.7 | Fh at 1.5 h [4]: 55%
30 | Fc1cnc2nc(CN3CCC(c4nc(-c5cc6ccccc6o5)cs4)CC3)[nH]c2c1 | 300 | 3.1 | 
31 | O=C(CN1CCC(c2nc(-c3cc4ccccc4o3)cs2)CC1)Nc1cccc(F)c1 | 420 |  | 
32 | Cn1c(-c2csc(C3CCN(Cc4nc5ccccc5[nH]4)CC3)n2)nc2ccccc21 | 20000 | 2.5 | 
33 | c1ccc2oc(-c3csc(C4CCN(c5nnc(-c6ccncc6)o5)CC4)n3)cc2c1 | 13400 | 3.3 | Fh at 1.5 h [4]: 44%
34 | c1ccc2oc(-c3csc(C4CCN(Cc5cn6ccncc6n5)CC4)n3)cc2c1 | 390 | 2.7 | 
35 | O=C(CN1CCC(c2nc(-c3cc4ccccc4o3)cs2)CC1)Nc1cncs1 | 155 |  | 
36 | Cc1ccnc2nc(CN3CCC(c4nc(-c5cc6ccccc6o5)cs4)CC3)[nH]c12 | 300 | 3 | 
37 | c1ccc2oc(-c3csc(C4CCN(Cc5nc6ccccc6[nH]5)CC4)n3)cc2c1 | 200 | 3.4 | 
38 | O=C(CN1CCC(c2nc(-c3cc4ccccc4o3)cs2)CC1)Nc1ccccc1 | 882 |  | 
39 | Cc1nsc(NC(=O)C(C)N2CCC(c3nc(-c4cc5ccccc5o4)cs3)CC2)c1Cl (racemic) | 77 | 5.6 | clearance [3]: 118 mL/min/kg; Fh at 1.5 h [4]: 61%
40 | CC(c1nc2ccccc2[nH]1)N1CCC(c2nc(-c3cc4ccccc4o3)cs2)CC1 (racemic) | 400 | 3.7 | 
41 | CCc1nccc(N2CCC(N3CCC(c4nc(-c5cc6ccccc6o5)cs4)CC3)C2=O)c1Cl (single isomer, unassigned; form 1) |  | 4.2 | IC50 ([1]; nci-h1299): 14 nM; clearance [3]: 45 mL/min/kg; Fh at 1.5 h [4]: 40%
42 | CCc1nccc(N2CCC(N3CCC(c4nc(-c5cc6ccccc6o5)cs4)CC3)C2=O)c1Cl (single isomer, unassigned; form 2) |  |  | IC50 ([1]; nci-h1299): 950 nM; Fmax ([4]; hepatocytes, 1.5 h): 43%
